What was measured:
[1] = melting temperature; fluorescence melt of hairpins on a sequencing array, two-state fit, raised by 9.35 °C to match UV melts; details: sodium 0.088 M
In short: (§1)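 On a sequenced MiSeq flow cell, library hairpins with annealed Cy3 and quencher oligos were imaged for Cy3 fluorescence in 2.5 °C steps up to 60 °C, in 50 mM Na-HEPES pH 8.0, 25 mM NaCl. Normalisation used pre-quench Cy3 and control constructs. Bootstrapped two-state fits gave melting temperature and folding enthalpy, combined by inverse variance across four replicates and with fitted temperatures raised by 9.35 °C to match UV melts.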

[2] = folding enthalpy; higher = less favourable; fluorescence melt of hairpins on a sequencing array, two-state fit; details: sodium 0.088 M
In short: as §1

GATCTTGTACAAGATC ((((((....))))))
Tm [1]: 51.7 °C
folding enthalpy [2]: -43.2 kcal/mol

GTGTTGGGAAACTAACGC (.(((.(....).))).)
Tm [1]: 35.9 °C
folding enthalpy [2]: -25.5 kcal/mol

GCATCGCGAAAGCCACGC ((.(.((....)).).))
Tm [1]: 26.5 °C
folding enthalpy [2]: -10.2 kcal/mol

GGAATGGGAAACCGTTTC (.((.((....)).)).)
Tm [1]: 30.7 °C
folding enthalpy [2]: -18 kcal/mol

GGCATAGGAAACTGTGTC (.((.((....)).)).)
Tm [1]: 33.5 °C
folding enthalpy [2]: -23.9 kcal/mol

GGTCACGAAAGTGTACC ((((((....))).)))
Tm [1]: 51.5 °C
folding enthalpy [2]: -25.6 kcal/mol

GCACCACCGAAAGGTTGC (((..(((....))))))
Tm [1]: 39.5 °C
folding enthalpy [2]: -15.9 kcal/mol

GGTCTGGGAAACCAAACC (((.(((....))).)))
Tm [1]: 35.1 °C
folding enthalpy [2]: -29.9 kcal/mol

GCCGGGCGAAAGCCAAGC ((..(((....)))..))
Tm [1]: 46.8 °C
folding enthalpy [2]: -14.5 kcal/mol

GCGGTTGGAAACAACTGC ((.((((....)))).))
Tm [1]: 55.6 °C
folding enthalpy [2]: -46.5 kcal/mol

GGGAATCGAAAGATCCCC (((.(((....))).)))
Tm [1]: 51.5 °C
folding enthalpy [2]: -24.9 kcal/mol

GGGGTTCCGAAAGGACCC (((..(((....))))))
Tm [1]: 56.2 °C
folding enthalpy [2]: -32.6 kcal/mol

GCTAGCCCGAAAGGGAGC (((..(((....))))))
Tm [1]: 37.8 °C
folding enthalpy [2]: -14.3 kcal/mol

CACTCGAAAGAGTG (((((....)))))
Tm [1]: 59.9 °C
folding enthalpy [2]: -24.4 kcal/mol

GGCCAATCGAAAGATGCC (((..(((....))))))
Tm [1]: 42.9 °C
folding enthalpy [2]: -23.9 kcal/mol

GGTCTCGGAAACGAAACC (((.(((....))).)))
Tm [1]: 39.2 °C
folding enthalpy [2]: -27.5 kcal/mol

GGATACCGAAAGGTGTCC (((.(((....))).)))
Tm [1]: 58.8 °C
folding enthalpy [2]: -44 kcal/mol

GCCTCCCCGAAAGGGGGC (((..(((....))))))
Tm [1]: 52.5 °C
folding enthalpy [2]: -9.45 kcal/mol

GCGAGCGAAAGCTACGC ((((((....))).)))
Tm [1]: 62.6 °C
folding enthalpy [2]: -18 kcal/mol

GCGACAACGAAAGTTCGC (((..(((....))))))
Tm [1]: 49.4 °C
folding enthalpy [2]: -28.6 kcal/mol

GTGAACGAAAGTTTGCAC ((((((....)))..)))
Tm [1]: 32 °C
folding enthalpy [2]: -15.4 kcal/mol

GAAAGGGGAAACTCTTTC (((((.(....).)))))
Tm [1]: 36.3 °C
folding enthalpy [2]: -25 kcal/mol

GTTCGGGAAACCGAAC ((((((....))))))
Tm [1]: 61.1 °C
folding enthalpy [2]: -38.1 kcal/mol

GTAATACGAAAGTATAC (((.(((....))))))
Tm [1]: 34.5 °C
folding enthalpy [2]: -16 kcal/mol

GATCCGAAATCGGATC ((((((....))))))
Tm [1]: 54.9 °C
folding enthalpy [2]: -35.4 kcal/mol

GGCGCCGAAAGGCTCGCC ((((((....)))..)))
Tm [1]: 54.5 °C
folding enthalpy [2]: -19.1 kcal/mol

GTGGACGAAAGTCTACAC ((((((....)))..)))
Tm [1]: 51.2 °C
folding enthalpy [2]: -16.3 kcal/mol

GGTCTGGGAAACCGGACC ((((.((....)).))))
Tm [1]: 58.6 °C
folding enthalpy [2]: -46.1 kcal/mol

GGTTTAGGAAACCAAACC (((((.(....).)))))
Tm [1]: 37 °C
folding enthalpy [2]: -22.9 kcal/mol

GCACCGCGAAAGCCGGGC ((.(.((....)).).))
Tm [1]: 54.5 °C
folding enthalpy [2]: -20.6 kcal/mol

GGAATTGGAAACAACTCC (((.(((....))).)))
Tm [1]: 30.3 °C
folding enthalpy [2]: -22.2 kcal/mol

GGATGGAAACATCC (((((....)))))
Tm [1]: 51.8 °C
folding enthalpy [2]: -29.8 kcal/mol

GGGCGCCGAAAGGCACCC (((.(((....))).)))
Tm [1]: 67.5 °C
folding enthalpy [2]: -22.8 kcal/mol

GAGCCCGAAAGGGCCTC ((((((....))).)))
Tm [1]: 58.9 °C
folding enthalpy [2]: -8.72 kcal/mol

GTAGCCGAAAGGCCATAC ((((((....)))..)))
Tm [1]: 22.3 °C
folding enthalpy [2]: -8.17 kcal/mol

GATCGCGAAAGCGGTATC ((((((....)))..)))
Tm [1]: 39 °C
folding enthalpy [2]: -10.9 kcal/mol

GGTCCCCCGAAAGGGACC (((..(((....))))))
Tm [1]: 63.9 °C
folding enthalpy [2]: -29.9 kcal/mol

GCTCTGCGAAAGCCGGGC ((.(.((....)).).))
Tm [1]: 41.7 °C
folding enthalpy [2]: -20.1 kcal/mol

GTCTCTCGAAAGAGGAC (((.(((....))))))
Tm [1]: 45.1 °C
folding enthalpy [2]: -24.2 kcal/mol

GCGTGATAACGC ((((....))))
Tm [1]: 69.3 °C
folding enthalpy [2]: -26.9 kcal/mol

GCGTTGGAACGC ((((....))))
Tm [1]: 52.4 °C
folding enthalpy [2]: -16.5 kcal/mol

GACAGGGGAAACCTTGTC ((((.((....)).))))
Tm [1]: 45.2 °C
folding enthalpy [2]: -32.4 kcal/mol

GATCCGGTGCGGATC ((((((...))))))
Tm [1]: 57.5 °C
folding enthalpy [2]: -45.2 kcal/mol

GATCCTGAGAGGATC ((((((...))))))
Tm [1]: 50.7 °C
folding enthalpy [2]: -31.1 kcal/mol

GATCCTAGCTAGGATC ((((((....))))))
Tm [1]: 54.1 °C
folding enthalpy [2]: -56.9 kcal/mol

GTACAAGGAAACTTGTAC (((((((....)))))))
Tm [1]: 53.2 °C
folding enthalpy [2]: -38.9 kcal/mol

GGATTGCGAAAGCACTCC (((.(((....))).)))
Tm [1]: 49.4 °C
folding enthalpy [2]: -34.9 kcal/mol

GATCAATCTGTTGATC ((((((....))))))
Tm [1]: 45.6 °C
folding enthalpy [2]: -35.1 kcal/mol

GATATCCCGAAAGGGATC (((..(((....))))))
Tm [1]: 32.5 °C
folding enthalpy [2]: -8.05 kcal/mol

GGAACCACGAAAGTGTCC (((..(((....))))))
Tm [1]: 28.1 °C
folding enthalpy [2]: -11.2 kcal/mol

GTCACACCGAAAGGTGAC (((..(((....))))))
Tm [1]: 41.1 °C
folding enthalpy [2]: -10.9 kcal/mol

GCCCGGGGAAACCCGAGC ((.((((....)))).))
Tm [1]: 52.9 °C
folding enthalpy [2]: -25.2 kcal/mol

GTGTGTGGAAACGCATAC ((.((.(....).)).))
Tm [1]: 36 °C
folding enthalpy [2]: -22.9 kcal/mol

GACACTGGAAACGGTGTC (((((.(....).)))))
Tm [1]: 52.9 °C
folding enthalpy [2]: -38.8 kcal/mol

GCAAGCACGAAAGTGTGC (((..(((....))))))
Tm [1]: 40.4 °C
folding enthalpy [2]: -16 kcal/mol

GTCCTCACGAAAGTGGAC (((..(((....))))))
Tm [1]: 43 °C
folding enthalpy [2]: -17.2 kcal/mol

GCGAGCGGAAACACCCGC (((.(.(....).).)))
Tm [1]: 36.4 °C
folding enthalpy [2]: -13.8 kcal/mol

GCAAAGCGAAAGCGTGGC ((.(.((....)).).))
Tm [1]: 50.6 °C
folding enthalpy [2]: -15.9 kcal/mol

GTACGAGGAAACTCGTGC (.(((((....))))).)
Tm [1]: 52 °C
folding enthalpy [2]: -39.2 kcal/mol

GGTACGGGAAACTGTGCC ((.((.(....).)).))
Tm [1]: 43.1 °C
folding enthalpy [2]: -31.2 kcal/mol

GATCCGATTCCGGATC ((((((....))))))
Tm [1]: 57.1 °C
folding enthalpy [2]: -43.5 kcal/mol

GTCTCGGAAACGAGAC ((((((....))))))
Tm [1]: 64.8 °C
folding enthalpy [2]: -44.5 kcal/mol

GCCCTAGGAAACCAGGGC (((((.(....).)))))
Tm [1]: 52.5 °C
folding enthalpy [2]: -47 kcal/mol

GTAAAGGGAAACCCTTAC ((((.((....)).))))
Tm [1]: 32.8 °C
folding enthalpy [2]: -22.2 kcal/mol

GGGTGTGAAAACACCC ((((((....))))))
Tm [1]: 69 °C
folding enthalpy [2]: -34.4 kcal/mol

GCCCGGCGAAAGCACGGC (((..((....))..)))
Tm [1]: 57.1 °C
folding enthalpy [2]: -13.3 kcal/mol

GCCGATCGAAAGATAGGC (((.(((....))).)))
Tm [1]: 61 °C
folding enthalpy [2]: -41 kcal/mol

GCCTAGCGAAAGCCCGGC (((..((....))..)))
Tm [1]: 42.7 °C
folding enthalpy [2]: -17.4 kcal/mol

GCGCCCGAAAGGGGTCGC ((((((....)))..)))
Tm [1]: 58.3 °C
folding enthalpy [2]: -19.5 kcal/mol

Reference: the array DNA melting data of Ke et al. (doi:10.1101/2024.01.08.574731)
